Measured values from ChEMBL document CHEMBL2169861, “Synthesis and biological evaluation of novel unsaturated carboxysteroids as human 5α-reductase inhibitors: a legitimate approach” (Eur J Med Chem, 2012).
pIC50: −log10 of the molar value.

Tests used:
Rattus norvegicus [1] = assay: Anti-benign prostatic hyperplasia activity in Wistar rat assessed as reduction of liver weight gain per 100 gram of body weight at 1 mg/kg, po qd for 14 days measured on day 15; type: functional
How it was run: (§1)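 Mature male Wistar rats, acclimatised one month, dosed orally once daily for 14 days with suspension in 0.50% carboxymethylcellulose at 5 ml/kg; vehicle controls; 5 rats/group. Killed under ether on day 15, 24 h after last dose; organs dissected free of fat and connective tissue, weighed, expressed per 100 g body weight. Mean ± SEM; one-way ANOVA with Dunnett's test.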

Rattus norvegicus [2] = assay: Anti-benign prostatic hyperplasia activity in Wistar rat assessed as reduction of epididymis weight gain at 1 mg/kg, po qd for 14 days measured on day 15; type: functional; set-up: scale not given: the % may be the effect or the level left; how it was run: as §1
Rattus norvegicus [3] = assay: Anti-benign prostatic hyperplasia activity in Wistar rat assessed as reduction of vas deferens weight gain at 1 mg/kg, po qd for 14 days measured on day 15; type: functional; set-up: scale not given: the % may be the effect or the level left; how it was run: as §1
Rattus norvegicus [4] = assay: Anti-benign prostatic hyperplasia activity in Wistar rat assessed as reduction of adrenal weight gain per 100 gram of body weight at 1 mg/kg, po qd for 14 days measured on day 15; type: functional; how it was run: as §1
Rattus norvegicus [5] = assay: Anti-benign prostatic hyperplasia activity in Wistar rat assessed as reduction of testis weight gain per 100 gram of body weight at 1 mg/kg, po qd for 14 days measured on day 15; type: functional; how it was run: as §1
Rattus norvegicus [6] = assay: Anti-benign prostatic hyperplasia activity in Wistar rat assessed as reduction of seminal vesicle weight gain per 100 gram of body weight at 1 mg/kg, po qd for 14 days measured on day 15; type: functional; how it was run: as §1
Rattus norvegicus [7] = assay: Anti-benign prostatic hyperplasia activity in Wistar rat assessed as reduction of dorsal prostate weight gain at 1 mg/kg, po qd for 14 days measured on day 15; type: functional, Prostate gland; set-up: scale not given: the % may be the effect or the level left; how it was run: as §1
Rattus norvegicus [8] = assay: Anti-benign prostatic hyperplasia activity in Wistar rat assessed as reduction of ventral prostate weight gain at 1 mg/kg, po qd for 14 days measured on day 15; type: functional, Prostate gland; set-up: scale not given: the % may be the effect or the level left; how it was run: as §1
Rattus norvegicus [9] = assay: Anti-benign prostatic hyperplasia activity in Wistar rat assessed as reduction of body weight gain at 1 mg/kg, po qd for 14 days measured on day 15; type: functional; set-up: scale not given: the % may be the effect or the level left; how it was run: as §1
Rattus norvegicus [10] = assay: Toxicity in Wistar rat assessed as mortality at 1 mg/kg, po qd for 14 days measured on day 15; type: organism-based; set-up: dose 1 mg/kg, route oral; conditions: in vivo, 336 h
How it was run: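 Mature male Wistar rats, acclimatised one month, dosing begun after 9 weeks. Compound suspended in 0.50% carboxymethylcellulose sodium and given orally at 5 ml/kg once daily for 14 days. Vehicle-only control group, 5 animals per group. Mortality recorded over treatment. Rats weighed and killed under ether anaesthesia on day 15, 24 h after the last dose.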

[11] = target: T1, 3-oxo-5-alpha-steroid 4-dehydrogenase 2 (Homo sapiens, UniProt P31213); assay: Inhibition of human type-2 5-alpha reductase expressed in HEK293 cells using [3H]-androstenedione as substrate after 30 mins by HPLC analysis; type: cell-based
T1 sequence (P31213 whole entry): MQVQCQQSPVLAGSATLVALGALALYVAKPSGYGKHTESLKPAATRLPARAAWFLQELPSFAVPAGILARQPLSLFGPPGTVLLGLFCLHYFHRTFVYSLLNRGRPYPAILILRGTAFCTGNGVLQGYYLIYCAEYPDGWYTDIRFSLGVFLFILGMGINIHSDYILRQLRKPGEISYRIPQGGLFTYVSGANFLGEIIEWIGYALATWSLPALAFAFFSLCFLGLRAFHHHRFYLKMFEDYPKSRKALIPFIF
How it was run: (§2)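 Lysates of 80% confluent HEK293 cells stably expressing human type I or type II cDNA (pRcCMV), sonicated in 300 mM saccharose, 5 mM Tris-HCl, 0.1 mM EDTA. Final 500 nM androstenedione with [3H]androstenedione, NADPH-regenerating system (0.55 mM NADP, 5 mM glucose-6-phosphate, G6PDH), 2% DMSO; 30 min, 37 °C. Ether-extracted; conversion quantified by radio-HPLC on C8.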

[12] = target: T2, 3-oxo-5-alpha-steroid 4-dehydrogenase 2 (Homo sapiens) (UniProt P31213); assay: Inhibition of human type-2 5-alpha reductase expressed in HEK293 cells using [3H]-androstenedione as substrate at 10 uM after 30 mins by HPLC analysis; type: cell-based; how it was run: as §2
T2 sequence (whole entry): T1 sequence (P31213 whole entry)

[13] = target: T3, 3-oxo-5-alpha-steroid 4-dehydrogenase 1 (Homo sapiens) (UniProt P18405); assay: Inhibition of human type-1 5-alpha reductase expressed in HEK293 cells using [3H]-androstenedione as substrate at 10 uM after 30 mins by HPLC analysis; type: cell-based; how it was run: as §2
T3 sequence (whole entry): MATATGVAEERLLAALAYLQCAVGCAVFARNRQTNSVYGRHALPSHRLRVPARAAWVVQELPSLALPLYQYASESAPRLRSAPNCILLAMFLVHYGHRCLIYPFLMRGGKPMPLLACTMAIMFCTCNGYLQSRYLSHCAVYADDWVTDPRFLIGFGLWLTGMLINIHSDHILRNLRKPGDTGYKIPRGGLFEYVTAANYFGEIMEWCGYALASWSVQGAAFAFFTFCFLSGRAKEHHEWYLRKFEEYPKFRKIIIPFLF

[14] = target: T2, 3-oxo-5-alpha-steroid 4-dehydrogenase 2 (Homo sapiens); assay: Inhibition of human type-2 5-alpha reductase expressed in HEK293 cells using [3H]-androstenedione as substrate at 2 uM after 30 mins by HPLC analysis; type: cell-based; how it was run: as §2

SMILES | Activity (Rattus norvegicus [1]) [g] | Activity (Rattus norvegicus [2]) [%] | Activity (Rattus norvegicus [3]) [%] | Activity (Rattus norvegicus [4]) [mg] | Activity (Rattus norvegicus [5]) [mg] | Activity (Rattus norvegicus [6]) [mg] | Activity (Rattus norvegicus [7]) [%] | Activity (Rattus norvegicus [8]) [%] | Activity (Rattus norvegicus [9]) [%] | Activity (Rattus norvegicus [10]) | pIC50 [11] | inhibition [12] [%] | inhibition [13] [%] | inhibition [14] [%]
CC(C)(C)NC(=O)[C@H]1CC[C@H]2[C@@H]3CC[C@H]4NC(=O)C=C[C@]4(C)[C@H]3CC[C@]12C [FINASTERIDE] | 3.5097 | 14.4 | 14.45 | 16.575 | 1058.022 | 105.51 | 45.32 | 44.76 | 8.032 | Non-toxic | 7.52 |  |  | 
C[C@]12CCC(C(=O)O)=CC1=CC[C@@H]1[C@@H]2CC[C@]2(C)NC(=O)CC[C@@H]12 | 2.713 | 13.98 | 26.33 | 13.973 | 993.729 | 186.102 | 46.5 | 27.33 | 8.323 | Non-toxic |  | 62.9 | 0 | 
C[C@]12CC[C@H]3[C@@H](CC=C4C=C(C(=O)O)CC[C@@H]43)[C@@H]1CCC2=O | 3.078 | 29.88 | 34.8 | 15.019 | 926.533 | 167.37 | 15.62 | 22.56 | 22.992 | Non-toxic | 6.67 | 100 | 82.1 | 89.5
CC(=O)N1C(=O)CC[C@H]2[C@@H]3CC=C4C=C(C#N)CC[C@]4(C)[C@H]3CC[C@@]21C |  |  |  |  |  |  |  |  |  |  |  | 23.2 | 2.2 | 
C=CCN1C(=O)CC[C@H]2[C@@H]3CC=C4C=C(C(=O)O)CC[C@]4(C)[C@H]3CC[C@@]21C | 3.168 | 24.75 | 27.89 | 17.967 | 1094.935 | 149.399 | 31.25 | 35.34 | 7.518 | Non-toxic | 7.14 | 100 | 0.4 | 99.7
C=CCN1C(=O)CC[C@H]2[C@@H]3CC=C4C=C(C#N)CC[C@]4(C)[C@H]3CC[C@@]21C |  |  |  |  |  |  |  |  |  |  |  | 3.3 | 20.8 | 
C[C@]12CCC(C#N)=CC1=CC[C@@H]1[C@@H]2CC[C@@]2(C)[C@H]1CCC(=O)N2C(=O)c1ccccc1 |  |  |  |  |  |  |  |  |  |  |  | 11.4 | 0 | 
CCOC(=O)CCN1C(=O)CC[C@H]2[C@@H]3CC=C4C=C(C(=O)O)CC[C@]4(C)[C@H]3CC[C@@]21C | 3.542 | 25.41 | 37.55 | 17.522 | 1075.498 | 136.605 | 28.75 | 33.86 | 15.618 | Non-toxic | 7.58 | 100 | 8.5 | 100
C[C@]12CCC(Br)=CC1=CC[C@@H]1[C@@H]2CC[C@]2(C)NC(=O)CC[C@@H]12 |  |  |  |  |  |  |  |  |  |  |  | 45.6 | 34.5 | 
C[C@]12CCC(C#N)=CC1=CC[C@@H]1[C@@H]2CC[C@]2(C)NC(=O)CC[C@@H]12 |  |  |  |  |  |  |  |  |  |  |  | 9.9 | 27.6 | 
C[C@]12CCC(C#N)=CC1=CC[C@@H]1[C@@H]2CC[C@@]2(C)[C@H]1CCC(=O)N2CCC#N |  |  |  |  |  |  |  |  |  |  |  | 9.9 | 0 | 
CN1C(=O)CC[C@H]2[C@@H]3CC=C4C=C(C(=O)O)CC[C@]4(C)[C@H]3CC[C@@]21C | 3.224 | 31.75 | 29.36 | 12.464 | 956.392 | 126.262 | 39.96 | 39.5 | 6.517 | Non-toxic | 7.27 | 100 | 18.9 | 99
CCN1C(=O)CC[C@H]2[C@@H]3CC=C4C=C(C(=O)O)CC[C@]4(C)[C@H]3CC[C@@]21C | 2.91 | 17.25 | 19.32 | 15.574 | 1128.214 | 151.015 | 28.37 | 39.35 | 5.409 | Non-toxic | 7.66 | 100 | 32.3 | 100
C[C@]12CC[C@H]3[C@@H](CC=C4C=C(C#N)CC[C@@H]43)[C@@H]1CCC2=O |  |  |  |  |  |  |  |  |  |  |  | 1.2 | 0 | 
C[C@]12CCC(C#N)=CC1=CC[C@@H]1[C@@H]2CC[C@@]2(C)[C@H]1CCC(=O)N2Cc1ccccc1 |  |  |  |  |  |  |  |  |  |  |  | 34.7 | 0 | 
CCN1C(=O)CC[C@H]2[C@@H]3CC=C4C=C(C#N)CC[C@]4(C)[C@H]3CC[C@@]21C |  |  |  |  |  |  |  |  |  |  |  | 48.9 | 56.1 | 
